# Reference: ChEMBL document CHEMBL1158487, “Small molecule chloropyramine hydrochloride (C4) targets the binding site of focal adhesion kinase and vascular endothelial growth factor receptor 3 and suppresses breast cancer growth in vivo” (J Med Chem, 2009)
# Calls of active or inactive are those of the source. No cut-off for these calls is given here.
# How the values were obtained:
# PANC-1 = experiment: Cytotoxicity against human PANC1 cells after 72 hrs by MTS assay; assay type: functional, cell-based; details: PANC-1, 72 h
# Outline: (§1)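 MTS viability assay, read as mitochondrial dehydrogenase activity of metabolically active cells. Cells were seeded at 5.0 × 10^3 per well and attached overnight. Fresh medium with or without compound was added, followed by 72 h exposure at increasing concentrations. Error shown as ±SEM.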
# [1] = Cytotoxicity against human C8161 cells after 72 hrs by MTS assay; assay type: functional, cell-based; details: C8161, 72 h; outline: as §1
# HT-29 = experiment: Cytotoxicity against human HT-29 cells after 72 hrs by MTS assay; assay type: functional, cell-based; details: HT-29, 72 h; outline: as §1
# BT-474 [2] = experiment: Cytotoxicity against human BT474 cells assessed as reduction in viability at 1 uM after 48 hrs by MTS assay; assay type: functional
# Outline: (§2)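 Viability measured by MTS after 48 h exposure. Cells were seeded at 5.0 × 10^3 per well and attached overnight before compound-containing medium was added. BT474 is a […] subclone grown in RPMI-1640 with 10% FBS and 250 µg/ml insulin. MCF7 stable clones carried either empty pcDNA3 or VEGFR-3. Mean ± SEM, ≥3 experiments, two-tailed t test.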
# [3] = Cytotoxicity against human MCF10A cells assessed as cell viability at 0.1 to 10 uM by MTS assay; assay type: cell-based; details: mcf-10a
# Outline: (§3)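 MTS cell survival assay. Cells were plated at 5.0 × 10^3 per well and allowed to attach overnight, then given fresh medium with or without compound for the designated time. Absorbance was read per the kit protocol. Mean ± SEM of three or more independent experiments.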
# BT-474 [4] = experiment: Cytotoxicity against human BT474 cells assessed as cell viability at 0.1 to 10 uM by MTS assay; assay type: functional, cell-based; outline: as §3
# MCF7 [5] = experiment: Cytotoxicity against human MCF7 cells expressing VEGFR3 assessed as cell viability after 48 hrs by MTS assay; assay type: functional, cell-based; outline: as §2
# [6] = Cytotoxicity against human MCF10A cells assessed as cell viability at 100 uM by MTS assay; assay type: cell-based; details: mcf-10a; outline: as §3
# BT-474 [7] = experiment: Cytotoxicity against human BT474 cells assessed as cell viability at 100 uM by MTS assay; assay type: functional, cell-based; outline: as §3
# MCF7 [8] = experiment: Antiproliferative activity against human MCF7 cells expressing VEGFR3 after 48 hrs by BrdU incorporation assay; assay type: functional, cell-based
# Outline: (§4)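 Cells plated at 2.5 × 10^3 per well and allowed to attach overnight. Fresh growth medium with or without compound was added along with BrdU labelling reagent, and cells were incubated for the set time. BrdU incorporation was then read with a kit per the manufacturer. Data are mean ± SEM of three or more independent experiments, compared by two-tailed Student's t test.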
# BT-474 [9] = experiment: Antiproliferative activity against human BT474 cells after 48 hrs by BrdU incorporation assay; assay type: functional, cell-based; outline: as §4
# MCF7 [10] = experiment: Cytotoxicity against human MCF7 cells assessed as cell viability at 10 uM after 48 hrs by MTS assay; assay type: functional; outline: as §2
# BT-474 [11] = experiment: Induction of apoptosis in human BT474 cells at 10 uM by TUNEL assay; assay type: functional
# MCF7 [12] = experiment: Induction of apoptosis in human MCF7 cells at 10 uM after 48 hrs by TUNEL assay; assay type: functional
# MCF7 [13] = experiment: Induction of apoptosis in human MCF7 cells expressing VEGFR3 at 10 uM after 48 hrs by TUNEL assay; assay type: functional
# BT-474 [14] = experiment: Induction of apoptosis in human BT474 cells assessed as procaspase 8 activation after 48 hrs; assay type: functional, cell-based
# MCF7 [15] = experiment: Induction of apoptosis in human MCF7 cells assessed as procaspase 8 activation after 48 hrs; assay type: functional, cell-based
# MCF7 [16] = experiment: Induction of apoptosis in human MCF7 cells expressing VEGFR3 assessed as procaspase 8 activation after 48 hrs; assay type: functional, cell-based
# BT-474 [17] = experiment: Induction of apoptosis in human BT474 cells assessed as PARP degradation after 48 hrs; assay type: functional, cell-based
# MCF7 [18] = experiment: Induction of apoptosis in human MCF7 cells assessed as PARP degradation after 48 hrs; assay type: functional, cell-based
# MCF7 [19] = experiment: Induction of apoptosis in human MCF7 cells expressing VEGFR3 assessed as PARP degradation after 48 hrs; assay type: functional, cell-based
# BT-474 [20] = experiment: Decrease in colocalization of FAK-paxillin complex in human BT474 cells at 10 uM after 24 hrs by confocal microscopy; assay type: functional; parameters: scale not given: the % may be the effect or the level left
# Outline: (§5)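 Cells were treated for 24 h with DMSO or 10 µM compound, then dual-immunostained for FAK (Alexa Fluor 488) together with VEGFR-3 or paxillin (Alexa Fluor 546). Confocal microscopy with scatter-plot analysis gave the percentage of colocalized molecules.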
# BT-474 [21] = experiment: Decrease in colocalization of FAK-VEGFR3 complex in human BT474 cells at 10 uM after 24 hrs by confocal microscopy; assay type: functional; parameters: scale not given: the % may be the effect or the level left; outline: as §5
# MCF7 [22] = experiment: Decrease in colocalization of FAK-VEGFR3 complex in human MCF7 cells expressing VEGFR3 at 10 uM after 24 hrs by confocal microscopy; assay type: functional; parameters: scale not given: the % may be the effect or the level left; outline: as §5
# [23] = target: Focal adhesion kinase 1/vascular endothelial growth factor receptor 3 (Homo sapiens) (UniProt P35916+Q05397); experiment: Disruption of FAK-VEGFR3 binding in human BT474 cells at 10 uM after 24 hrs by immunoprecipitation technique; assay type: cell-based; details: BT-474
# Outline: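 BT474 cells were treated for 24 h with increasing concentrations and then lysed. Lysates were immunoprecipitated with anti-VEGFR-3 antibody, and co-precipitated FAK was detected by western blot.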
# [24] = target: Vascular endothelial growth factor receptor 3 (Homo sapiens) (UniProt P35916); experiment: Inhibition of VEGFR3 phosphorylation in human BT474 cells assessed as partial dephosphorylation at Tyr1063/1068 activation loop at 1 uM after 24 hrs by Western blotting; assay type: cell-based; details: BT-474
# [25] = target: Vascular endothelial growth factor receptor 3 (Homo sapiens) (UniProt P35916); experiment: Inhibition of VEGFR3 phosphorylation in human BT474 cells assessed as complete dephosphorylation at Tyr1063/1068 activation loop at 10 uM by Western blotting; assay type: cell-based; details: BT-474
# Outline: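 BT474 cells were exposed for 24 h to increasing doses (1 and 10 µM). Western blots of lysates were probed with a phospho-specific VEGFR-3 antibody for Tyr1063/1068 in the kinase activation loop.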
# [26] = target: Focal adhesion kinase 1 (Homo sapiens) (UniProt Q05397); experiment: Inhibition of FAK phosphorylation in human BT474 cells assessed as partial dephosphorylation at 1 uM after 24 hrs by Western blotting; assay type: cell-based; details: BT-474
# [27] = target: Focal adhesion kinase 1 (Homo sapiens) (UniProt Q05397); experiment: Inhibition of FAK phosphorylation in human BT474 cells assessed as decrease in total phosphorylation at 10 uM after 24 hrs by immunoprecipitation technique; assay type: cell-based; details: BT-474
# Outline: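 MCF7-VEGFR-3 and BT474 cells were treated for 24 h at 10 µM or 1 µM. FAK was immunoprecipitated and blotted with anti-phosphotyrosine antibody 4G10 to assess total FAK tyrosine phosphorylation.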
# Sequence of Vascular endothelial growth factor receptor 3 (Homo sapiens) (P35916 whole entry): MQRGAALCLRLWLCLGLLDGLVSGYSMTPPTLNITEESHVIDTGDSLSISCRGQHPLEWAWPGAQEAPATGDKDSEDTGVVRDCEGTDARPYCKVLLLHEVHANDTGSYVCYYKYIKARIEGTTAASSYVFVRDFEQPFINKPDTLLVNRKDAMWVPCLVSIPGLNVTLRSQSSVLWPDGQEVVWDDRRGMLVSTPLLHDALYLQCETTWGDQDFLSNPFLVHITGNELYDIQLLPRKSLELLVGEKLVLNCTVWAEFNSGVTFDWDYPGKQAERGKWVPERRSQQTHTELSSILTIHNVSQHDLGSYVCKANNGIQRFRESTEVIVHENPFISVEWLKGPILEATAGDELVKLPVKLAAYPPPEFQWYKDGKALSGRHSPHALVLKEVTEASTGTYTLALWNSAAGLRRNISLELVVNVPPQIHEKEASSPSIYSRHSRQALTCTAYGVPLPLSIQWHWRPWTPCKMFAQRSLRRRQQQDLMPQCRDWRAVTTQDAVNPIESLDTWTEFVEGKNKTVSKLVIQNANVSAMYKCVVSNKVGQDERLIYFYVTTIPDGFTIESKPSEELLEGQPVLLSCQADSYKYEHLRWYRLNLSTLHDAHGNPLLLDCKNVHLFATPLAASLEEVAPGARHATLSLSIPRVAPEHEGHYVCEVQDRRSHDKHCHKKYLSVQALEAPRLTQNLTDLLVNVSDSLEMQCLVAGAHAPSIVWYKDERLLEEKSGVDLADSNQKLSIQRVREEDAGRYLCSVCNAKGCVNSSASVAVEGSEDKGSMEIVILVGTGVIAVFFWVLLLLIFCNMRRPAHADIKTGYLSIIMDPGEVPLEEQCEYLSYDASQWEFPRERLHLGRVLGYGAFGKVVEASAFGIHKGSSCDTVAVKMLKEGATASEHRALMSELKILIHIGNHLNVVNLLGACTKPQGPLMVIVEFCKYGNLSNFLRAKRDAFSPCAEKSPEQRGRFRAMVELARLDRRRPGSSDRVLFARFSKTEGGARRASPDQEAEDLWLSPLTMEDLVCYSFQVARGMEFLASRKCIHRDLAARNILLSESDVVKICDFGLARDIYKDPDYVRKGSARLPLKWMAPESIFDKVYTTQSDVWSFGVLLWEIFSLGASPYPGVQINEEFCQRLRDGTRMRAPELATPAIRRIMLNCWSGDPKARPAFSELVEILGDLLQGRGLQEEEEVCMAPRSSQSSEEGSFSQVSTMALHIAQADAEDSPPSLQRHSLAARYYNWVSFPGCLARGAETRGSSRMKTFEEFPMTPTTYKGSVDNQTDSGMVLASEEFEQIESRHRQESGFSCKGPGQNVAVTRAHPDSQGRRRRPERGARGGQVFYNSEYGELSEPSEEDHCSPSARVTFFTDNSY
# Sequence of Focal adhesion kinase 1 (Homo sapiens) (Q05397 2-1052 limits assumed): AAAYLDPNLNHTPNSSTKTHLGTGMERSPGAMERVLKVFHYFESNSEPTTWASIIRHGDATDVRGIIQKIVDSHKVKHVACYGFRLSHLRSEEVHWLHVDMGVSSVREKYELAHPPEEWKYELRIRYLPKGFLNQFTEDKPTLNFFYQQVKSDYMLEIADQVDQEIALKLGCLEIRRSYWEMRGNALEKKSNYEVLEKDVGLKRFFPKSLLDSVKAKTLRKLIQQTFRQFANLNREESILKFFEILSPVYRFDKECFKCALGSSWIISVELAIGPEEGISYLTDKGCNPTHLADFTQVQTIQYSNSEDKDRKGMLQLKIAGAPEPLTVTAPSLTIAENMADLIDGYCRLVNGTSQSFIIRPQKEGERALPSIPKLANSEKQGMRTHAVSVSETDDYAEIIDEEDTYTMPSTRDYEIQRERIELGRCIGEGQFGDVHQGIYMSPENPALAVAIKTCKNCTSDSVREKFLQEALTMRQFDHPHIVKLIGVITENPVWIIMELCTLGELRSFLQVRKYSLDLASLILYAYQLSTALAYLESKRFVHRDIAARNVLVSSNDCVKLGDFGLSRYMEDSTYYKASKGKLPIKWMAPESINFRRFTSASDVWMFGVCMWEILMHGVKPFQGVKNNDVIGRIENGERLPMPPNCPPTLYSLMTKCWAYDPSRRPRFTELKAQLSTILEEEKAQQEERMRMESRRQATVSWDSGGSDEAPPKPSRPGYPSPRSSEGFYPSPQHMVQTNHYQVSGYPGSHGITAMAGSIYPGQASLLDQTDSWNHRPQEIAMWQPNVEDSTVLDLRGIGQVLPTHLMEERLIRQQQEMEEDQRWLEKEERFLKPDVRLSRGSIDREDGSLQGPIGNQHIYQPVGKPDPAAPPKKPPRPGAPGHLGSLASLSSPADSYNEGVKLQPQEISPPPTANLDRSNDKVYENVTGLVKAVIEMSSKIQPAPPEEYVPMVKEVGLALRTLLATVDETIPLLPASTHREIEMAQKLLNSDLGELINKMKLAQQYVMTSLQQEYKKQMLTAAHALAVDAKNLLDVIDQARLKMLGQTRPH
# Sequence of Focal adhesion kinase 1/vascular endothelial growth factor receptor 3 (Homo sapiens) (P35916 whole entry, looked up): as the sequence (P35916 whole entry) above
# Sequence of Focal adhesion kinase 1/vascular endothelial growth factor receptor 3 (Homo sapiens) (Q05397 whole entry, looked up): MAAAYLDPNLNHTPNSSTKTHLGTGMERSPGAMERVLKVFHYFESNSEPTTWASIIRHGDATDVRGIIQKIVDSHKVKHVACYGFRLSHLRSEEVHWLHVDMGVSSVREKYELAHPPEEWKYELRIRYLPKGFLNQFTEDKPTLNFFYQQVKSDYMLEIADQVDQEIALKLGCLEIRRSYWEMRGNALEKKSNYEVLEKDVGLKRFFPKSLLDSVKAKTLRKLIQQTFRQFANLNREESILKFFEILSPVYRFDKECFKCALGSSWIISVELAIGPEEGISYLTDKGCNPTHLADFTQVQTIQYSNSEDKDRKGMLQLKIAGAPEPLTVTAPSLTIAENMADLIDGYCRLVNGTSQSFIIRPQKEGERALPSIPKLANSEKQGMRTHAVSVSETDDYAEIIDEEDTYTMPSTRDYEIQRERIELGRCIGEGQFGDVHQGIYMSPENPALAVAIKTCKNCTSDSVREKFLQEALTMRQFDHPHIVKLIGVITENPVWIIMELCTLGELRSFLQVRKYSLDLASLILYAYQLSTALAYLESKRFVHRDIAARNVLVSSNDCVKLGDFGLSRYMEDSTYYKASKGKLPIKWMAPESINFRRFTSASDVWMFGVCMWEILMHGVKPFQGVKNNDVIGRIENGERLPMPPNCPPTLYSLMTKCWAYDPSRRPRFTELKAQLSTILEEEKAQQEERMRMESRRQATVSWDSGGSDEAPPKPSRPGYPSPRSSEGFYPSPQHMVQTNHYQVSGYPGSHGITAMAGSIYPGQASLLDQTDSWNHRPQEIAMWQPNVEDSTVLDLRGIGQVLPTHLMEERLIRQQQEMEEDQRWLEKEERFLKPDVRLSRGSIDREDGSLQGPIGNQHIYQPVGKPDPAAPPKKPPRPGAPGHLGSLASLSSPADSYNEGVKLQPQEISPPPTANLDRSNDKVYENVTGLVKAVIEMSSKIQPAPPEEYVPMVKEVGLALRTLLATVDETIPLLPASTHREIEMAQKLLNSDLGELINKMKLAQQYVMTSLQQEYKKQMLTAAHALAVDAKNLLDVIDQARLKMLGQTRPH
smiles,measurement,setting,value
CN(C)CCN(Cc1ccc(Cl)cc1)c1ccccn1.Cl [CHLORPYRAMIN HYDROCHLORIDE],IC50,PANC-1,1000 nM
same,IC50,[1],1000 nM
same,IC50,HT-29,1000 nM
same,Activity,BT-474 [2],40%
same,Activity,[3],Active
same,Activity,BT-474 [4],Active
same,Activity,MCF7 [5],Dose-dependent effect
same,Activity,[6],Active
same,Activity,BT-474 [7],Active
same,Activity,MCF7 [8],Dose-dependent effect
same,Activity,BT-474 [9],Dose-dependent effect
same,fold change (FC),MCF7 [10],2
same,Activity,BT-474 [11],60%
same,Activity,MCF7 [12],18%
same,Activity,MCF7 [13],76%
same,Activity,BT-474 [14],Dose-dependent effect
same,Activity,MCF7 [15],Dose-dependent effect
same,Activity,MCF7 [16],Dose-dependent effect
same,Activity,BT-474 [17],Dose-dependent effect
same,Activity,MCF7 [18],Dose-dependent effect
same,Activity,MCF7 [19],Dose-dependent effect
same,Activity,BT-474 [20],76%
same,Activity,BT-474 [21],45%
same,Activity,MCF7 [22],29%
same,Activity,[23],Active
same,Activity,[24],Active
same,Activity,[25],Active
same,Activity,[26],Active
same,Activity,[27],Active
